Measurements published in ChEMBL document CHEMBL3297702, “Improving photodynamic inactivation of bacteria in dentistry: highly effective and fast killing of oral key pathogens with novel tooth-colored type-II photosensitizers” (J Med Chem, 2014).
Calls of active or inactive are those of the source. The rule behind the calls is not given here.

Columns and labels:
Streptococcus mutans [1] = experiment: Photodynamic inactivation of Streptococcus mutans ATCC 25175 assessed as reduction of log10 CFU at 10 uM incubated prior to irradiation with 25 j/cm'2 for 20 secs measured after 48 hrs by agar plating method (reference value: <1 no unit); assay type: functional
Streptococcus mutans [2] = experiment: Photodynamic inactivation of Streptococcus mutans ATCC 25175 assessed as reduction of log10 CFU at 1 uM incubated prior to irradiation with 150 j/cm'2 for 120 secs measured after 48 hrs by agar plating method (reference value: <1 no unit); assay type: functional
Streptococcus mutans [3] = experiment: Photodynamic inactivation of Streptococcus mutans ATCC 25175 assessed as reduction of log10 CFU at 10 uM incubated prior to irradiation with 150 j/cm'2 for 120 secs measured after 48 hrs by agar plating method (reference value: <1 no unit); assay type: functional
Enterococcus faecalis [4] = experiment: Photodynamic inactivation of Enterococcus faecalis ATCC 29212 assessed as reduction of log10 CFU at 1 to 250 uM preincubated for 10 secs followed by irradiation with 150 j/cm'2 for 120 secs measured after 24 hrs by agar plating method; assay type: functional, organism-based
Method in brief: (§1)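 E. faecalis ATCC 29212, aerobic overnight BHI culture at 37 °C, was harvested at stationary phase and suspended in PBS at 10^7–10^8 bacteria/mL. It was mixed 1:1 with PS to 0–250 µM final, held 10 s, then illuminated (1260 ± 50 mW/cm2) or kept dark. Dilutions were plated on Mueller-Hinton agar, aerobic 37 °C 24 h, CFU counted. Medians of three independent triplicate experiments, referred to untreated controls.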

[5] = system: Aggregatibacter actinomycetemcomitans; experiment: Photodynamic inactivation of Aggregatibacter actinomycetemcomitans ATCC 43718 assessed as reduction of log10 CFU at 5 uM incubated prior to irradiation with 25 j/cm'2 for 20 secs measured after 48 hrs by agar plating method relative to control; assay type: functional, Y4
Method in brief: (§2)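 A. actinomycetemcomitans ATCC 43718 cultured overnight in BHI broth under anaerobic conditions, 37 °C with shaking. Stationary-phase cells were spun down, taken up in PBS to 10^7–10^8/mL, and combined 1:1 with PS (final 0–250 µM) or water. After 10 s they were irradiated at 1260 ± 50 mW/cm2 or kept dark. Serial dilutions went onto BHI agar, incubated anaerobically at 37 °C for 48 h, and CFU were scored. Results are medians from 3 experiments × triplicate versus untreated controls.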

[6] = system: Aggregatibacter actinomycetemcomitans; experiment: Photodynamic inactivation of Aggregatibacter actinomycetemcomitans ATCC 43718 assessed as reduction of log10 CFU at 1 to 250 uM incubated prior to irradiation with 25 j/cm'2 for 20 secs measured after 48 hrs by agar plating method; assay type: functional; settings: Y4; method in brief: as §2
Actinomyces naeslundii [7] = experiment: Photodynamic inactivation of Actinomyces naeslundii T14V assessed as reduction of log10 CFU at 1 to 250 uM preincubated for 10 secs followed by irradiation with 50 j/cm'2 for 40 secs measured after 48 hrs by agar plating method; assay type: functional, organism-based
Method in brief: (§3)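 A. naeslundii T14V grown overnight at 37 °C, shaken, aerobically in BHI broth. Harvested at stationary phase, resuspended in PBS to 10^7–10^8 bacteria/mL (OD600). Mixed 1:1 with PS (final 0–250 µM) or water, 10 s incubation, then blue photopolymerizer light (1260 ± 50 mW/cm2) or dark. Tenfold dilutions plated on blood agar, aerobic 37 °C 48 h, CFU counted; medians of three independent experiments in triplicate.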

[8] = Stability of the compound in acidic medium at 60 uM at pH 2 after 5 to 30 mins by UV-vis spectra analysis; assay type: physicochemical; settings: buffer, pH 2, 60 µM
Method in brief: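 UV-Vis absorption spectra recorded in buffer solutions at different pH values after 5 and 30 min incubation.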

[9] = system: Aggregatibacter actinomycetemcomitans; experiment: Photodynamic inactivation of Aggregatibacter actinomycetemcomitans ATCC 43718 assessed as reduction of log10 CFU at 5 uM incubated prior to irradiation with 50 j/cm'2 for 40 secs measured after 48 hrs by agar plating method (reference value: <1 no unit); assay type: functional, Y4; method in brief: as §2
[10] = system: Aggregatibacter actinomycetemcomitans; experiment: Photodynamic inactivation of Aggregatibacter actinomycetemcomitans ATCC 43718 assessed as reduction of log10 CFU at 10 uM incubated prior to irradiation with 50 j/cm'2 for 40 secs measured after 48 hrs by agar plating method (reference value: <1 no unit); assay type: functional, Y4; method in brief: as §2
Actinomyces naeslundii [11] = experiment: Photodynamic inactivation of Actinomyces naeslundii T14V assessed as reduction of log10 CFU at 10 uM incubated prior to irradiation with 25 j/cm'2 for 20 secs measured after 48 hrs by agar plating method (reference value: <1 no unit); assay type: functional; method in brief: as §3
Streptococcus mutans [12] = experiment: Photodynamic inactivation of Streptococcus mutans ATCC 25175 assessed as reduction of log10 CFU at 1 to 250 uM preincubated for 10 secs followed by irradiation with 150 j/cm'2 for 120 secs measured after 48 hrs by agar plating method; assay type: functional
Actinomyces naeslundii [13] = experiment: Photodynamic inactivation of Actinomyces naeslundii T14V assessed as reduction of log10 CFU at 1 uM incubated prior to irradiation with 25 j/cm'2 for 20 secs measured after 48 hrs by agar plating method (reference value: <1 no unit); assay type: functional; method in brief: as §3
[14] = Stability of the compound in D2O at 90 degC after > 10 mins by NMR analysis; assay type: physicochemical
[15] = system: Aggregatibacter actinomycetemcomitans; experiment: Photodynamic inactivation of Aggregatibacter actinomycetemcomitans ATCC 43718 assessed as reduction of log10 CFU at 100 uM incubated prior to irradiation with 150 j/cm'2 for 120 secs measured after 48 hrs by agar plating method relative to control; assay type: functional, Y4; method in brief: as §2
Enterococcus faecalis [16] = experiment: Photodynamic inactivation of Enterococcus faecalis ATCC 29212 assessed as reduction of log10 CFU at 1 to 250 uM preincubated for 10 secs followed by irradiation with 50 j/cm'2 for 40 secs measured after 24 hrs by agar plating method; assay type: functional, organism-based; method in brief: as §1
Streptococcus mutans [17] = experiment: Photodynamic inactivation of Streptococcus mutans ATCC 25175 assessed as reduction of log10 CFU at 5 uM incubated prior to irradiation with 50 j/cm'2 for 40 secs measured after 48 hrs by agar plating method (reference value: <1 no unit); assay type: functional
[18] = system: Aggregatibacter actinomycetemcomitans; experiment: Photodynamic inactivation of Aggregatibacter actinomycetemcomitans ATCC 43718 assessed as reduction of log10 CFU at 1 uM incubated prior to irradiation with 50 j/cm'2 for 40 secs measured after 48 hrs by agar plating method (reference value: <1 no unit); assay type: functional, Y4; method in brief: as §2
[19] = system: Aggregatibacter actinomycetemcomitans; experiment: Photodynamic inactivation of Aggregatibacter actinomycetemcomitans ATCC 43718 assessed as reduction of log10 CFU at 5 uM incubated prior to irradiation with 150 j/cm'2 for 120 secs measured after 48 hrs by agar plating method relative to control; assay type: functional, Y4; method in brief: as §2
Streptococcus mutans [20] = experiment: Photodynamic inactivation of Streptococcus mutans ATCC 25175 assessed as reduction of log10 CFU at 5 uM incubated prior to irradiation with 150 j/cm'2 for 120 secs measured after 48 hrs by agar plating method (reference value: <1 no unit); assay type: functional
Streptococcus mutans [21] = experiment: Photodynamic inactivation of Streptococcus mutans ATCC 25175 assessed as reduction of log10 CFU at 100 uM incubated prior to irradiation with 150 j/cm'2 for 120 secs measured after 48 hrs by agar plating method (reference value: <1 no unit); assay type: functional

Row | SMILES | log10cfu (Streptococcus mutans [1]) | log10cfu (Streptococcus mutans [2]) | log10cfu (Streptococcus mutans [3]) | Activity (Enterococcus faecalis [4]) | log10cfu [5] | Activity [6] | Activity (Actinomyces naeslundii [7]) | Stability [8] | log10cfu [9] | log10cfu [10] | log10cfu (Actinomyces naeslundii [11]) | Activity (Streptococcus mutans [12]) | log10cfu (Actinomyces naeslundii [13]) | Stability [14] | log10cfu [15] | Activity (Enterococcus faecalis [16]) | log10cfu (Streptococcus mutans [17]) | log10cfu [18] | log10cfu [19] | log10cfu (Streptococcus mutans [20]) | other results
1 | O=C1C(C[n+]2ccccc2)=Cc2cccc3cccc1c23.[Cl-] | <3 | <3 | >6 | Active | <3 | Active | Active | Stable | >6 | >6 | > 5 | Active | <1 | Stable | >6 | Active | <3 | <3 | >6 | >6 | log10cfu (Streptococcus mutans [21]): >6
2 | C[N+](C)(CCO)CC1=Cc2cccc3cccc(c23)C1=O.[Cl-] | <1 | <1 | >6 | – | <3 | – | – | – | <3 | <3 | <3 | – | <1 | – | >6 | – | <1 | <3 | >6 | <3 | log10cfu (Streptococcus mutans [21]): >6
3 | C[N+](C)(C)CC1=Cc2cccc3cccc(c23)C1=O.[Cl-] | – | – | – | Active | – | Active | Active | Stable | – | – | – | Active | – | Stable | – | Active | – | – | – | – | –
